Results reported in publication PMC4423566 (Nature communications, 2015).
Read-outs that look alike come from different tables or passages of the source. Square brackets hold non-standard residues; d marks the D form. Peptide text beside a SMILES is read from it. * marks the point of attachment. X1 = CC(=O)N[C@@H]1[C@@H](O[C@@H]2O[C@H](CO)[C@H](O)[C@H](O)[C@H]2O)[C@@H](O)[C@@H](CO[C@@H]2O[C@H](CO)[C@@H](O[C@@H]3O[C@H](CO)[C@H](O)[C@H](O[C@]4(C(=O)O)C[C@H](O)[C@@H](NC(C)=O)[C@H]([C@H](O)[C@H](O)CO)O4)[C@H]3O)[C@H](O[C@@H]3O[C@@H](C)[C@@H](O)[C@@H](O)[C@@H]3O)[C@H]2NC(C)=O)O[C@@H]1*; Phe(4-CH2SO3H) = N[C@@H](Cc1ccc(CS(=O)(=O)O)cc1)C(=O)O; sY = N[C@@H](Cc1ccc(OS(=O)(=O)O)cc1)C(=O)O; Mca = COc1ccc2c(CC(=O)*)cc(=O)oc2c1

Key:
[1] = Temperature- and pH-dependent stability by RP-HPLC; format: physicochemical; settings: for stability at low pH: pH 5, T = 37°C
P-selectin [2] = assay: Microarray binding of glycopeptide mimics to selectin-Ig chimeras; set-up: species or system human and mouse; settings: selectin-Ig chimeras 5-20 μg/mL, Alexa-488 anti-human IgG
[3] = tested on: platelet-neutrophil binding and platelet aggregation in venules; assay: TNF-α-induced venular inflammation, cremaster intravital microscopy; format: in vivo; settings: 3 hr after TNF-α; GSnP-6 4 μmol/kg IV, antibody 75 μg/mouse IV
Summary of the method: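 Male C57BL/6 mice, 6–8 weeks old, received intrascrotal TNF-α (0.5 μg) 3 h before cremaster preparation. Just before imaging, test compound (4 μmol/kg), anti-CD62P or saline was given via jugular cannula. Labels were Dylight 649 anti-CD42b (platelets) and Alexa 488 anti-Gr-1 (neutrophils). Venules 30–45 μm (8–10/mouse, 5 mice) were imaged over 2 min. Platelet signal was taken as AUC normalized to vessel area, reported as median integrated fluorescence.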

L-Sel-Ig = assay: Biacore binding assay, L-selectin
Summary of the method: (§1)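 Biotinylated test glycopeptide was captured on a streptavidin-coated sensor chip at low (< 5 RU) or high (60 RU) density. P-, L- or E-selectin-Ig was applied at 2.5–60 μg/mL. Kinetic parameters were fitted to a 1:1 binding model. Affinity relative to P-Sel-Ig was estimated by comparing binding at the two capture densities.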

[4] = biological target: human L-selectin Fc chimera (Homo sapiens, UniProt P14151); assay: Flow cytometry, L-selectin Fc chimera binding to human U937; format: cell-based; settings: read-out: IC50, inhibition of PSGL-1/L-selectin interactions; human leukocytes (human U937)
human P-selectin [5] = biological target: T1, human P-selectin (Homo sapiens, UniProt P16109); assay: Biacore binding assay, human P-selectin; settings: from Kd 22 nM
E-selectin Fc chimera = assay: Flow cytometry, E-selectin Fc chimera binding to leukocytes; format: cell-based, human and mouse; settings: GSnP-6 0 - 30 μM
Summary of the method: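 Cells were heparinized mouse blood (cardiac puncture), citrated human blood, or cultured U937. They were incubated with test compound (0–30 μM) and species-matched selectin Fc chimera (2 μg/mL), then PE anti-Fc (1:100). Read-out was flow-cytometric MFI, expressed as percent inhibition versus PBS control, in triplicate. KPL1 and 4RA10 anti-PSGL-1 antibodies served as specificity checks.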

mouse P-selectin = mouse P-selectin (Mus musculus, UniProt Q01102); assay: Biacore binding assay, mouse P-selectin; settings: printed as fold lower
E-Sel-Ig = assay: Biacore binding assay, E-selectin
Summary of the method: as §1

[6] = tested on: leukocyte rolling in cremaster venules; assay: Intravital microscopy of mouse cremaster, leukocyte rolling; format: in vivo; settings: 4 μmol/kg IV
Summary of the method: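 Mice under IP ketamine/xylazine/atropine were kept on a 37°C blanket. Test compound (4 μmol/kg in saline) or saline was given through a jugular cannula. The cremaster was superfused with bicarbonate-buffered saline (5% CO2 in N2). Venules 30–40 μm were viewed 15–25 min post-surgical stimulation, seven per mouse. Velocities of 5–10 rolling leukocytes per venule were tracked over 2 s; mean and median were taken.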

[7] = tested on: human neutrophil and monocyte rolling and arrest on ICAM-1/P-selectin substrate; assay: In vitro flow assay on ICAM-1/P-selectin substrate under shear; format: cell-based
Summary of the method: (§2)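 Aminosilanized glass was coated with human ICAM-1-Fc plus P- or E-selectin-Fc (5 μg/mL, 1 h). Human blood cells from healthy donors were density-separated and suspended in HEPES-buffered salt solution. Cells were exposed 10 min to PBS or test compound (up to 30 μM), then perfused at 2 dynes/cm2. Video ran 2 min at 7.5 frames/s. Centroids were tracked over 10 s; < 1 μm/s counted as arrested; capture and rolling velocity scored.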

[8] = tested on: platelet-leukocyte aggregate formation; assay: Platelet-leukocyte aggregates in mouse whole blood, dual-label flow cytometry; format: cell-based; settings: 40 μM, PAR4-activating peptide
Summary of the method: (§3)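 Anticoagulated whole blood was treated with 40 μM test compound at room temperature. Stimulation used PAR1-activating peptide 40 μM (human) or PAR4-activating peptide 200 μM (mouse). Staining was anti-CD42a-PE/anti-CD45-APC (human) or anti-CD41-PE/anti-CD45-APC (mouse). CD45+ neutrophils and monocytes were gated by side scatter and scored as % platelet-positive. Saline and anti-CD62P (5 μg/mL) were controls. Samples were run in triplicate.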

[9] = tested on: leukocyte rolling and arrest on substrates coated with ICAM-1 and E-selectin; assay: In vitro flow assay on ICAM-1/E-selectin substrate under shear; format: cell-based, human; settings: concentrations as high as 30 μM
Summary of the method: as §2

[10] = tested on: platelet-leukocyte aggregate formation; assay: Platelet-leukocyte aggregates in human whole blood, dual-label flow cytometry; format: cell-based; settings: 40 μM, PAR1-activating peptide
Summary of the method: as §3

P-selectin [11] = settings: cited from earlier work
[12] = tested on: human platelet-monocyte aggregation; settings: cited from earlier work
L-selectin = settings: cited from earlier work
E-selectin = settings: cited from earlier work
[13] = biological target: recombinant mouse P-selectin Fc chimera (mouse) (UniProt Q01102); assay: flow cytometry on cells
[14] = biological target: recombinant mouse P-selectin Fc chimera (mouse) (UniProt Q01102); assay: flow cytometry on cells; remark: listed apart in the source
[15] = biological target: recombinant human P-selectin Fc chimera (human) (UniProt P16109); assay: flow cytometry on cells
[16] = biological target: recombinant mouse L-selectin Fc chimera (mouse) (UniProt P18337); assay: flow cytometry on cells
Sequence of recombinant mouse L-selectin Fc chimera (mouse) (P18337 39-332, change not shown): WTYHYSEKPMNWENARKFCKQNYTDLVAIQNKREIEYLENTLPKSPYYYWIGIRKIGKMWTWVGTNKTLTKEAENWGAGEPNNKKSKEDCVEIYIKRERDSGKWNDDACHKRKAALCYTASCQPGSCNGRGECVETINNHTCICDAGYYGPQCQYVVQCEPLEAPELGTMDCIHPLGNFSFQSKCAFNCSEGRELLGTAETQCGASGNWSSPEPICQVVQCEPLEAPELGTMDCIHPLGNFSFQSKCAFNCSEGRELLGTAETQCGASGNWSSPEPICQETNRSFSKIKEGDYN

[17] = biological target: recombinant human P-selectin Fc chimera (human) (UniProt P16109); assay: flow cytometry on cells; remark: listed apart in the source
human P-selectin [18] = biological target: T1, human P-selectin; settings: cited from earlier work
[19] = Biacore, compared with P-selectin
[20] = fold lower, densities < 5 RU vs 60 RU

Molecule: COc1ccc2c(CC(=O)NCCCC[C@H](N)C(=O)N[C@@H](CCC(=O)O)C(=O)N[C@@H](Cc3ccc(OS(=O)(=O)O)cc3)C(=O)N[C@@H](CCC(=O)O)C(=O)N[C@@H](Cc3ccc(OS(=O)(=O)O)cc3)C(=O)N[C@@H](CC(C)C)C(=O)N[C@@H](CC(=O)O)C(=O)N[C@@H](Cc3ccc(OS(=O)(=O)O)cc3)C(=O)N[C@@H](CC(=O)O)C(=O)N[C@@H](Cc3ccccc3)C(=O)N[C@@H](CC(C)C)C(=O)N3CCC[C@H]3C(=O)N[C@@H](CCC(=O)O)C(=O)N[C@H](C(=O)N[C@@H](CCC(=O)O)C(=O)N3CCC[C@H]3C(=O)N[C@@H](CC(C)C)C(=O)O)[C@@H](C)O[C@H]3O[C@H](CO[C@@H]4O[C@H](CO)[C@@H](O[C@@H]5O[C@H](CO)[C@H](O)[C@H](O[C@]6(C(=O)O)C[C@H](O)[C@@H](NC(C)=O)[C@H]([C@H](O)[C@H](O)CO)O6)[C@H]5O)[C@H](O[C@@H]5O[C@@H](C)[C@@H](O)[C@@H](O)[C@@H]5O)[C@H]4NC(C)=O)[C@H](O)[C@H](O[C@@H]4O[C@H](CO)[C@H](O)[C@H](O)[C@H]4O)[C@H]3NC(C)=O)cc(=O)oc2c1 [GSP-6] (H-K(Mca)E[sY]E[sY]LD[sY]DFLPET(X1)EPL-OH)
- stability at low pH [1]: rapidly degraded
- microarray binding to P-selectin (in words) (P-selectin [2]): bound to P-selectin more strongly than to E- or L-selectin

Molecule: COc1ccc2c(CC(=O)NCCCC[C@H](N)C(=O)N[C@@H](CCC(=O)O)C(=O)N[C@@H](Cc3ccc(CS(=O)(=O)O)cc3)C(=O)N[C@@H](CCC(=O)O)C(=O)N[C@@H](Cc3ccc(CS(=O)(=O)O)cc3)C(=O)N[C@@H](CC(C)C)C(=O)N[C@@H](CC(=O)O)C(=O)N[C@@H](Cc3ccc(CS(=O)(=O)O)cc3)C(=O)N[C@@H](CC(=O)O)C(=O)N[C@@H](Cc3ccccc3)C(=O)N[C@@H](CC(C)C)C(=O)N3CCC[C@H]3C(=O)N[C@@H](CCC(=O)O)C(=O)N[C@H](C(=O)N[C@@H](CCC(=O)O)C(=O)N3CCC[C@H]3C(=O)N[C@@H](CC(C)C)C(=O)O)[C@@H](C)O[C@H]3O[C@H](CO[C@@H]4O[C@H](CO)[C@@H](O[C@@H]5O[C@H](CO)[C@H](O)[C@H](O[C@]6(C(=O)O)C[C@H](O)[C@@H](NC(C)=O)[C@H]([C@H](O)[C@H](O)CO)O6)[C@H]5O)[C@H](O[C@@H]5O[C@@H](C)[C@@H](O)[C@@H](O)[C@@H]5O)[C@H]4NC(C)=O)[C@H](O)[C@H](O[C@@H]4O[C@H](CO)[C@H](O)[C@H](O)[C@H]4O)[C@H]3NC(C)=O)cc(=O)oc2c1 [GSnP-6] (H-K(Mca)E[Phe(4-CH2SO3H)]E[Phe(4-CH2SO3H)]LD[Phe(4-CH2SO3H)]DFLPET(X1)EPL-OH; N-terminus and C-terminus assumed)
- platelet accumulation, median integrated platelet fluorescence (in words) [3]: limited platelet signal
- platelet aggregation and platelet-PMN binding (in words) [3]: significantly reduced
- binding to L-selectin (in words) (L-Sel-Ig; [19]): lower affinity
- affinity of L-Sel-Ig for immobilized GSnP-6 relative to P-Sel-Ig (L-Sel-Ig; [20]): ~ 25 fold
- IC50 [4]: ~30 µM
- experimental interaction energy with P-selectin (human P-selectin [5]): -10.5 kcal/mol
- stability at low pH [1]: without observed degradation products
- stability at high temperature ([1]; pH 7.5, T = 60°C): without observed degradation products
- inhibition of E-selectin interactions (in words) (E-selectin Fc chimera): not observed
- Kd to murine P-selectin relative to human P-selectin (mouse P-selectin): ~ 9 fold
- binding to E-selectin (in words) (E-Sel-Ig; [19]): lower affinity
- affinity of E-Sel-Ig for immobilized GSnP-6 relative to P-Sel-Ig (E-Sel-Ig; [20]): ~ 25 fold
- increase in median rolling velocities vs saline [6]: 2 fold
- mean leukocyte rolling velocity ([6]; 15-25 min after surgical stimulation): 74.9 ± 3.4 μm/s
- inhibition of rolling and arrest ([7]; 6 μM, human neutrophils and monocytes): 80%
- IC50 ([7]; read-out: IC50, inhibition of neutrophil capture in shear flow, human neutrophils, 2 dynes/cm^2): 5 µM
- inhibition of platelet-monocyte aggregate formation [8]: 47%
- inhibition of platelet-neutrophil aggregate formation [8]: 42%
- microarray binding to P-selectin (in words) (P-selectin [2]): bound to P-selectin more strongly than to E- or L-selectin
- leukocyte rolling and arrest on ICAM-1 and E-selectin (in words) [9]: did not perturb
- inhibition of platelet-monocyte aggregate formation [10]: 72%
- inhibition of platelet-neutrophil aggregate formation [10]: 65%

Molecule: O=C(O)c1c(O)c(Cc2ccc(Cl)cc2)nc2c3c(ccc12)CCCC3 [PSI-697]
- Kd (P-selectin [11]; P-selectin inhibitor): ~200 µM
- inhibition of human platelet-monocyte aggregation (in words) [12]: only weakly inhibits

Molecule: O=C(O)Cc1cccc(-c2cc(CCCCCCc3ccc(O[C@H]4O[C@H](CO)[C@@H](O)[C@H](O)[C@@H]4O)c(-c4cccc(CC(=O)O)c4)c3)ccc2O[C@H]2O[C@H](CO)[C@@H](O)[C@H](O)[C@@H]2O)c1 [bimosiamose, reference compound]
- IC50 (P-selectin [11]; read-out: IC50 against P-selectin): 70 µM

Molecule: GSnP-6 (peptide)
- IC50 [13]: 28 µM
- IC50 [14]: 19 µM
- IC50 [15]: 14 µM
- IC50 [16]: 30 µM
- IC50 [17]: 20 µM

Molecule: PSGL-1 (from UniProt Q14242)
- Kd (human P-selectin [18]): 0.073 µM

B1: P-selectin-glycoprotein-ligand-1 (protein, UniProt Q14242 42-412, looked up)
P-selectin glycoprotein …: QATEYEYLDYDFLPETEPPEMLRNSTDTTPLTGPGTPESTTVEPAARRSTGLDAGGAVTELTTELANMGNLSTDSAAMEIQTTQPAATEAQTTQPVPTEAQTTPLAATEAQTTRLTATEAQTTPLAATEAQTTPPAATEAQTTQPTGLEAQTTAPAAMEAQTTAPAAMEAQTTPPAAMEAQTTQTTAMEAQTTAPEATEAQTTQPTATEAQTTPLAAMEALSTEPSATEALSMEPTTKRGLFIPFSVSSVTHKGIPMAASNLSVNYPVGAPDHISVKQCLLAILILALVATIFFVCTVVLAVRLSRKGHMYPVRNYSPTEMVCISSLLPDGGEGPSATANGGLSKAKSPGLTPEPREDREGDDLTLHSFLP
- Kd (L-selectin; read-out: Kd of PSGL-1 binding to L-selectin): 2 to 5 µM
- Kd (E-selectin; read-out: Kd of PSGL-1 binding to E-selectin): 2 to 5 µM
